The source made the active and inactive calls. No cut-off for these calls is given here.
Assays:
Trypanosoma brucei [1] = test: Inhibition of glycosylphosphatidylinositol anchor biosynthesis in Trypanosoma brucei 117 cell-free system assessed as reduction of Manalpha1-4GlcNH2-PI formation; type: functional
Method in brief: (§1)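 Cell-free GPI synthesis using bloodstream T. brucei variant 117 membranes, 1 × 10^7 cell equivalents per assay. Membranes washed in Hepes pH 7.4/KCl/MgCl2 buffer with TLCK and leupeptin. Reaction in buffer with MnCl2, tunicamycin and dithiothreitol. Labelled with GDP-[3H]Man plus 1 mM UDP-GlcNAc. Inhibitor in DMSO, 1 mM final.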

Trypanosoma brucei [2] = test: Inhibition of Trypanosoma brucei DPMS expressed in Escherichia coli assessed as residual enzyme activity at 1 mM relative to untreated control
Method in brief: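 Recombinant full-length membrane-bound T. brucei DPMS in E. coli membranes (70 ng/ml total protein). Buffer: 50 mM Na–Hepes pH 7.4, 25 mM KCl, 5 mM MgCl2, 5 mM MnCl2, 0.1% n-octyl-glucopyranoside. Substrates: dehydrofarnesol-phosphate and GDP-[3H]Man. Inhibitor at 1 mM; 10 min at 30 °C. Lipids extracted in CHCl3:MeOH, butanol phase counted. Activity relative to a no-inhibitor control.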

Trypanosoma brucei [3] = test: Inhibition of glycosylphosphatidylinositol anchor biosynthesis in Trypanosoma brucei 117 cell-free system assessed as reduction of ethanolamine-P-Manalpha1-2Manalpha1-6Manalpha1-4GlcNH2-PI formation; type: functional; method in brief: as §1
Trypanosoma brucei [4] = test: Antitrypanosomal activity against Trypanosoma brucei 427; type: functional; details: read-out: ED50 (the source's name)
Method in brief: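 Bloodstream-form T. brucei strain 427 in culture; viability read by Alamar Blue; ED50 in μM; each experiment run at least in duplicate.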

Trypanosoma brucei [5] = test: Inhibition of glycosylphosphatidylinositol anchor biosynthesis in Trypanosoma brucei 117 cell-free system assessed as reduction of Manalpha1-6Manalpha1-4GlcNH2-PI formation formation; type: functional; method in brief: as §1
Trypanosoma brucei [6] = test: Inhibition of Trypanosoma brucei 117 DPMS-mediated glycosylphosphatidylinositol anchor biosynthesis assessed as reduction of dolicholphosphate-mannose formation; method in brief: as §1
[7] = Cytotoxicity against human HeLa cells by alamar blue assay; type: cell-based; details: read-out: ED50 (the source's name)
Method in brief: (§2)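 HeLa cells treated at 0.1 and 1.0 mM final; viability by Alamar Blue; inhibition expressed relative to a DMSO-only control.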

Trypanosoma brucei [8] = test: Inhibition of glycosylphosphatidylinositol anchor biosynthesis in Trypanosoma brucei 117 cell-free system assessed as reduction of Manalpha1-2Manalpha1-6Manalpha1-4GlcNH2-PI formation; type: functional; method in brief: as §1
Trypanosoma brucei [9] = test: Inhibition of glycosylphosphatidylinositol anchor biosynthesis in Trypanosoma brucei 117 cell-free system assessed as reduction of Manalpha1-2Manalpha1-6Manalpha1-4GlcNH2-(acyl)PI formation; type: functional; method in brief: as §1
[10] = Cytotoxicity against human HeLa cells assessed as growth inhibition at 1 mM by alamar blue assay; type: cell-based; method in brief: as §2

SMILES | Activity (Trypanosoma brucei [2]) | EC50 (Trypanosoma brucei [4]) | inhibition (Trypanosoma brucei [6]) | inhibition (Trypanosoma brucei [1]) | inhibition (Trypanosoma brucei [3]) | inhibition (Trypanosoma brucei [5]) | CC50 [7] | inhibition (Trypanosoma brucei [8]) | inhibition (Trypanosoma brucei [9]) | inhibition at 1000 µM [10]
O=C(O)CN1C(=O)/C(=C/c2ccc(O)cc2)SC1=S | 70% | 427 µM | Active | Active | Active | Active | > 1000 µM | Active | Active | –
O=C(O)CN1C(=O)/C(=C/c2ccc(OCc3ccccc3)c(OCc3ccccc3)c2)SC1=S | 20% | 492 µM | Active | Active | Active | Active | > 1000 µM | Active | Active | –
C#Cc1ccc(/C=C2\SC(=S)N(CC(=O)O)C2=O)cc1 | 94% | > 1000 µM | – | – | – | – | – | – | – | 20%
O=C(O)CN1C(=O)/C(=C/c2cccc(O)c2)SC1=S | 90% | 345 µM | – | – | – | – | – | – | – | –
O=C(O)CN1C(=O)/C(=C/c2ccc(Cl)cc2)SC1=S | 86% | 398 µM | – | – | – | – | – | – | – | –

More lines, in order of falling EC50 (Trypanosoma brucei [4]), values ahead:

Activity (Trypanosoma brucei [2]) | EC50 (Trypanosoma brucei [4]) | inhibition (Trypanosoma brucei [6]) | SMILES | inhibition (Trypanosoma brucei [1]) | inhibition (Trypanosoma brucei [3]) | inhibition (Trypanosoma brucei [5]) | CC50 [7] | inhibition (Trypanosoma brucei [8]) | inhibition (Trypanosoma brucei [9]) | inhibition at 1000 µM [10]
10% | 338 µM | inactive | O=C(O)CN1C(=O)/C(=C/c2ccc(OCc3ccccc3)cc2)SC1=S | Active | Active | Active | > 1000 µM | Active | Active | 20%
73% | 244 µM | – | N#Cc1ccc(/C=C2\SC(=S)N(CC(=O)O)C2=O)cc1 | – | – | – | – | – | – | –
42% | 232 µM | – | O=C(O)CN1C(=O)/C(=C/c2ccccc2)SC1=S | – | – | – | > 1000 µM | – | – | –
23% | 107 µM | inactive | O=C(O)CN1C(=O)/C(=C/c2ccccc2O)SC1=S | Active | Active | Active | > 1000 µM | Active | Active | –
23% | 96 µM | – | O=C(O)CN1C(=O)/C(=C/c2cccc(OCc3ccccc3)c2)SC1=S | – | – | – | > 1000 µM | – | – | –

Reference: ChEMBL document CHEMBL1153287, “First small molecular inhibitors of T. brucei dolicholphosphate mannose synthase (DPMS), a validated drug target in African sleeping sickness” (Bioorg Med Chem Lett, 2009)
